Compound activity (PubChem)
Sampled rows, rich in hits. Any-hit rate of the full collection: about 2.5%.
GalR3 antag = GalR3 antagonists in HEK293 cells, primary screen, cell-based, fluorescence readout; AID 651719, 2012; inhibition, % at 3 µM; 360,000 compounds, 0.44% hits; HEK293 GalR3-CNG cAMP membrane potential fluorescence; galR3 body fused to GalR1 C-terminus;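 active means inhibition above the screen-wide average plus 3 SD, cut at about 13% in these data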;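 further: forskolin and galanin both at EC90 stimulate the cells; cAMP rise reported by CNG channel membrane potential dye signal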
Target sequence (O60755 1-299 limits assumed): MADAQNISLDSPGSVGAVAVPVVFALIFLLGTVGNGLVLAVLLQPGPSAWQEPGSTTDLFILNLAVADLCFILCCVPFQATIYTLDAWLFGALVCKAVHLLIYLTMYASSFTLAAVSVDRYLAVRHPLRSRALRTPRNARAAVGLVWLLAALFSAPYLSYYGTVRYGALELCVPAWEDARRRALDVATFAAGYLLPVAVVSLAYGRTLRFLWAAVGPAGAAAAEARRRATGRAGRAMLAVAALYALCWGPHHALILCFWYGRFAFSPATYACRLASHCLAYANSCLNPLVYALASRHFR
NadD block = inhibitors of S. aureus NadD, primary screen, biochemical, colorimetric, uHTS; 360,000 compounds, 0.78% hits; inhibition, % at 20 µM; purified NadD enzyme, colorimetric absorbance read-out; AID 602399, 2012; in the data active means inhibition above about 26%
MsrA inh = bovine MsrA enzyme inhibitors, primary screen, biochemical, absorbance, HTS; Methionine sulfoxide reductase A (Bos taurus); purified bovine MsrA, absorbance read-out; inhibition, % at 15.5 µM; 360,000 compounds, 0.75% hits; in the data active means inhibition above about 4.5%
NR2E3 ag-1 = NR2E3 agonists in two-hybrid cells, primary screen, cell-based, luminescence, CHO-S, Gal4-NCOR/VP16-NR2E3. luciferase. 360,000 compounds, 0.35% hits. inhibition of corepressor binding, % at 3.98 µM. Photoreceptor-specific nuclear receptor (Homo sapiens), Q9Y5X4;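 active means inhibition above the mean of all tested compounds plus 3 SD, cut at about 70% in these data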;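 further: higher means lower luciferase signal from less NR2E3 corepressor binding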
NR2E3 ag-2 = inhibitors of NR2E3-RetCOR corepressor binding, primary screen, NR2E3 agonist project, biochemical, TR-FRET, GST-NR2E3, biotin-RetCOR | 1536-well | inhibition of corepressor binding, % at 4.78 µM | 320,000 compounds, 0.12% hits | AID 2300, 2010;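 active means percent inhibition above the cutoff of mean plus 3 SD of all tested compounds, set per screening campaign, cut at about 20% in these data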
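Assay system: NR2E3–RetCOR corepressor complex. Quantity: 1.35 nM GST-NR2E3. Buffer or medium: pH 7.5 Tris-based buffer. Reagent: biotinylated RetCOR corepressor at 7 nM final. Schedule: 5 h at 4 °C. Detection: TR-FRET, emission read at 617 and 671 nm. Replicates: one well per compound, singlicate testing.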
bovine MsrA act = bovine MsrA enzyme activators, primary screen, biochemical, absorbance, HTS. purified bovine MsrA, absorbance read-out. activation, % at 10.6 µM. 360,000 compounds, 0.3% hits. AID 602163, 2012; in the data active means activation above about 7.5%
NadD conf = inhibitors of S. aureus NadD, confirmation, biochemical, colorimetric, single concentration | shares compounds with NadD block | purified S. aureus NadD, colorimetric enzyme assay | inhibition, % at 20 µM | 2,000 compounds, 13% hits; in the data active means inhibition mostly above about 42%, no sharp cut-off; inactive means mostly below about 42%
Of the large screens only hits and unclear results are named; the others gave an inactive call (follow-up assays come after a bar, where shown).

COc1ccc(/C=N/NC(=O)c2cc(-c3ccc(C)cc3C)nc3ccccc23)cc1COC(C)=O	NadD block 38 | NadD conf inactive
COc1ccccc1-c1cc(C(=O)Nc2sc3c(c2C#N)CCC(C)C3)c2ccccc2n1 (stereo not given)	NadD block 54.5 | NadD conf inactive
Cn1c(SCC(=O)N2c3ccccc3CCc3ccccc32)nnc1-c1cc2ccccc2cc1O	NadD block 56.1 | NadD conf 51.6
O=C(CN1c2ccccc2Sc2ccccc21)NNC(=S)Nc1ccc(Cl)cc1Cl	NadD block 37 | NadD conf 51
Cc1ccsc1/C=C/C1=Cc2c(sc(NC(=O)CSc3n[nH]c(N)n3)c2C#N)C(C)(C)C1	NadD block 64 | NadD conf inactive
COc1ccc(OCC(=O)OCC(=O)Nc2cc(S(=O)(=O)N3CCOCC3)ccc2Cl)cc1	none (no result: NR2E3 ag-2)
CC(C)C[C@H]1CNC(=S)N1CC1CCCN1C[C@H](Cc1ccccc1)N1C[C@H](Cc2ccc(O)cc2)N(CC2CCCCC2)C1=S (stereo not given in full)	NadD block 32.3 (no result: NR2E3 ag-2) | NadD conf inactive
O=C(O)CN1C(=O)/C(=C\c2ccccc2OCc2ccc(Cl)cc2)SC1=S	none
CC(=O)c1cccc(NC2c3ncccc3C(=O)N2Cc2ccco2)c1 (stereo not given)	none
Cc1onc(-c2ccccc2)c1C(=O)NC(=S)Nc1sc2c(c1C#N)CCC(C)C2 (stereo not given)	NadD block 36.2 | NadD conf inactive
COC/C=C/C1=CC2=CC(=O)C(C)(OC(=O)c3cnc4ccccc4n3)C(=O)C2=CN1c1ccc(OC)cc1 (stereo not given)	NadD block 33 | NadD conf inactive
O=C(CN1C(=O)c2ccccc2C1=O)NC1CCCCCC1	none
COc1ccc(-c2nc(=S)c3c([nH]2)Oc2ccc(C)cc2C3)cc1O	NadD block 30 | NadD conf inactive
O=C(Nc1cc(S(=O)(=O)Nc2ccc(Cl)cc2)ccc1O)c1ccc(S(=O)(=O)N2CCCCCC2)cc1	NadD block 44 | NadD conf inactive
O=C(C1CCN(S(=O)(=O)c2ccccc2)CC1)N(CCc1ccccc1)Cc1ccco1	none
CCCCOc1ccccc1NC(=O)CC1Nc2ccccc2NC1=O (stereo not given)	NadD block 31 | NadD conf inactive
CC1CCc2cc(F)ccc2N1C(=O)c1cccs1 (stereo not given)	none
Cn1cnnc1Sc1cc(N2CCN(S(=O)(=O)c3ccc(Cl)c(Cl)c3)CC2)ccc1[N+](=O)[O-]	NadD block 42 | NadD conf inactive
O=C(Nc1ccc(N2CCCC2)cc1)c1cc(Cl)ccc1Cl	NadD block 52 | NadD conf inactive
COc1ccccc1C(=O)NNC(=S)NC(=O)c1sc2ccccc2c1Cl	NadD block 64.3 | NadD conf inactive
Cc1ccc(-c2nc3ccc(Br)cn3c2Cc2cccc(F)c2)cc1	NadD block 31.4 (no result: NR2E3 ag-2) | NadD conf inactive
O=C(NC(=S)Nc1ccccc1N1CCCC1)c1ccccc1[N+](=O)[O-]	none
CCCCC(CC)C(=O)Nc1cc(C(=O)NCc2ccc(C)cc2)ccc1N1CCC2(CC1)CC(c1ccccc1)=NO2 (stereo not given)	NadD block 33 | NadD conf inactive
Cc1noc(C)c1C(=O)N1CCC(Cc2ccccc2)CC1	none
COc1ccc(NC2CC(=O)N(c3ccc(C(=O)O)cc3)C2=O)cc1 (stereo not given)	none
COc1ccccc1N1CCN(c2nc3ccccc3nc2C(C#N)C(=O)OC(C)C)CC1 (stereo not given)	NadD block 36.6 | NadD conf inactive
CCN1CCN(Cc2ccc(NC(=O)c3ccc(C)c(NC(=O)c4c[nH]c5cc(C(F)(F)F)ccc5c4=O)c3)cc2C(F)(F)F)CC1	NadD block 35.7 | NadD conf inactive
CCCCC(=O)N(C)c1c(CC)nc2c(OCc3ccc(C#N)cc3)cccn12	none (no result: NR2E3 ag-2)
COc1cccc2cc(-c3nnc(-c4ccccc4)o3)c(=O)oc12	none
Cn1c(=O)c2c(ncn2CC(=O)Nc2nc(-c3ccc(F)c(F)c3)cs2)n(C)c1=O	none
Cc1[nH]n(-c2ccccc2)c(=O)c1N=Nc1cccc([N+](=O)[O-])c1	none
COC(=O)[C@@]1(C(C)C)N=C(c2cc(OC)c(OC)c(OC)c2)[C@]2(O1)C(=O)N(C)c1ccc(Br)cc12	none (no result: NR2E3 ag-2)
CC1CCN(S(=O)(=O)c2ccc(C(=O)Nc3ccccc3-c3nc4ccccc4[nH]3)cc2)CC1	NadD block 28.6 | NadD conf inactive
Cc1cc(C)n(-c2cc(N3CCN(S(=O)(=O)c4ccc5ccccc5c4)CC3)ccc2[N+](=O)[O-])n1	NadD block 50 | NadD conf inactive
O=C(N/N=C/c1ccc(-c2cccc([N+](=O)[O-])c2)o1)c1cccs1	none
CCCc1cc(=O)[nH]c(SCC(=O)Nc2sc3c(c2C#N)CCC(C)C3)n1 (stereo not given)	NadD block 27.7 | NadD conf inactive
O=C(CCn1cnnn1)Nc1ccc(Cl)cc1Cl	none
CC1=C(C(=O)OCC(C)C)C(c2cccc(F)c2)N2C(=O)C(C)SC2=N1 (stereo not given)	none
CC(C)(C)S(=O)N1Cc2cc(C(=O)NCc3ccc(Oc4ccccc4)cc3)nc(-c3cccc(-c4cc5ccccc5o4)c3)c2[C@H]1CCO (stereo not given in full)	NadD block 35 (no result: NR2E3 ag-2) | NadD conf inactive
CCCc1c(C(=O)N/N=C/c2ccc(OCc3ccccc3)c(OC)c2)nnn1-c1nonc1N	NadD block 34.7 | NadD conf inactive
Cc1ccsc1C(=O)N/N=C/c1ccc2c(c1)OCO2	none
Cc1noc(C)c1COc1cccc(C(=O)OCC(=O)NC(=O)c2ccc(OC(F)F)cc2)c1	none
N#CC1=C(N)Oc2c(ccc3cccnc23)C1c1cccnc1 (stereo not given)	none
O=C(/C=C/c1ccccc1)c1ccc(NC2=NCCCS2)cc1	none
CCn1c(SCC(=O)Nc2ccc(C(C)=O)cc2)nnc1C1CC1	none
CCCCN1C2=C(C(=O)CCC2)C(c2ccc(Cl)c(Cl)c2)C2=C1c1ccccc1C2=O (stereo not given)	NadD block 32.0 | NadD conf inactive
COc1ccc(N=C2C(=Nc3ccc(OC)cc3)N(c3ccc(OC)cc3)C(=S)N2c2ccccc2)cc1	NadD block 30 | NadD conf inactive
